Active and inactive are the calls of the source.

One data set relates to HepG2. In words: Cytotoxicity against human HepG2 cells assessed as reduction in cell viability upto 10 uM after 48 hrs by MTT assay. It is filed as toxicity, cell-based. To be noted: hepg2, 48 h. In outline: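 HepG2 cells treated 48 h with compound at 0.1–10,000 nM; viability read by MTT versus untreated control cells. Mean ± SD of three experiments run in triplicate.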

Data set [1] is described as follows: Induction of LDLR expression in human HepG2 cells membrane in presence of 10 nM PCSK9 (reference value: 39.71 +/- 2.05%). Type of data set: functional.
Data set [2] can be described thus: Induction of LDL uptake in human HepG2 cells incubated for 2 hrs in presence of 10 nM PCSK9 by fluorescent plate reader analysis (reference value: 51.69 +/- 15.30 %). Type of data set: functional.
A short description of data set [3]: Metabolic stability in human liver microsomes assessed as clearance per mg protein at 5 uM preincubated for 10 mins followed by UDPGA addition and measured upto 60 mins by LC-MS/MS analysis. It is filed as ADME, Microsome. To be noted: time < 70 min, read-out: CLH. Put shortly: (§1)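 Compound at 5 μM final, in duplicate, from a 1 mM DMSO solution. Pre-incubated 10 min at 37 °C with human or mouse liver microsomes (0.5 mg/mL) in 50 mM potassium phosphate pH 7.4 with 3 mM MgCl2. The reaction was started with an NADPH-regenerating mix plus UDPGA. Samples taken at 0–60 min were quenched in ACN and analysed by LC–MS/MS. A no-cofactor control was included; 7-ethoxycoumarin and 7-hydroxycoumarin served as references.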
On the technique in general: Microsomes from liver hold many membrane-bound enzymes, among them those of drug oxidation.

The nature of data set [4]: Metabolic stability in mouse liver microsomes assessed as clearance per mg protein at 5 uM preincubated for 10 mins followed by UDPGA addition and measured upto 60 mins by LC-MS/MS analysis. The following applies: time < 70 min, read-out: CLH. It is filed as ADME, Microsome. Put shortly: as §1
Data set [5] is described as follows: Induction of LDLR expression in human HepG2 cells membrane in presence of 1 nM PCSK9 (reference value: 39.71 +/- 2.05%). It is filed as functional.
A short description of data set [6]: Induction of LDL uptake in human HepG2 cells incubated for 2 hrs in presence of 1 nM PCSK9 by fluorescent plate reader analysis (reference value: 51.69 +/- 15.30 %). It is filed as functional.
Data set [7] has as its target Proprotein convertase subtilisin/kexin type 9 (Homo sapiens) (UniProt Q8NBP7). In words: Inhibition of PCSK9 mediated epinephrine induced platelet aggregation in human platelet rich plasma assessed as prevention of lag time reduction at 10 nM preincubated for 15 mins followed by PRP addition by light transmission aggregometry assay. In outline: (§2)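 PRP from healthy donors (n = 5), prepared by centrifuging whole blood 10 min at 100g at room temperature without brakes. Recombinant PCSK9 (5 μg/mL) preincubated with compound for 15 min at room temperature, then added to PRP for 2 min at 37 °C. Aggregation triggered by subthreshold epinephrine (0.16 μM) and followed by light transmission aggregometry. Lag time and area under the curve were scored.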

The target is the same in data set [8]. In words: Inhibition of PCSK9 mediated epinephrine induced platelet aggregation in human platelet rich plasma assessed as prevention of AUC increase at 10 nM preincubated for 15 mins followed by PRP addition by light transmission aggregometry assay. In outline:
as §2

Sequence of Proprotein convertase subtilisin/kexin type 9 (Homo sapiens) (Q8NBP7 31-152 limits assumed): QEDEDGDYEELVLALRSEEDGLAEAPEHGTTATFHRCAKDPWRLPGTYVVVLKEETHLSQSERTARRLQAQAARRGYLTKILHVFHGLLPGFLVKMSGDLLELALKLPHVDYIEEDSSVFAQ
Sequence of Proprotein convertase subtilisin/kexin type 9 (Homo sapiens) (Q8NBP7 153-692 limits assumed): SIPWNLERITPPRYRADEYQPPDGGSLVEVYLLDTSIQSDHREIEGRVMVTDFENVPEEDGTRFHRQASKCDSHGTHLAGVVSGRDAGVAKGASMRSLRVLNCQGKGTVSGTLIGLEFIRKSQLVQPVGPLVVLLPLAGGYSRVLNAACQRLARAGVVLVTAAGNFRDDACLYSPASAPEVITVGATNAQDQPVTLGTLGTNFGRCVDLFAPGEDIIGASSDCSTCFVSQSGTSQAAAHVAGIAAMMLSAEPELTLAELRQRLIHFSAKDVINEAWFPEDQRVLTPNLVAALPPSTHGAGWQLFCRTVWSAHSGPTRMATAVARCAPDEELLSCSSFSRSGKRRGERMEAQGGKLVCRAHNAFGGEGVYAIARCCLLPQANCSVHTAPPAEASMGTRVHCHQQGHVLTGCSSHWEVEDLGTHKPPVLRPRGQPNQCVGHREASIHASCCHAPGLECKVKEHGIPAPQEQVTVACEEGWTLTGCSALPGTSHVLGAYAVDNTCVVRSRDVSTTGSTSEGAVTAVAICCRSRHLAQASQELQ

As to `C#Cc1ncc(-c2ncc(-c3ccc4ccccc4c3)n2CCCC(C)(C)C)n1CCCCCNC`, the figures for the Activity entry (with HepG2; in [1]; in data set [2]) were “Non-Toxic”, 91.1% and 81.87%, respectively.

On to `O=c1ccc2ccc(O)cc2o1` [UMBELLIFERONE], for which the microsomal CLint at 5 µM came to 390 µL/min/mg in [3] and 533 µL/min/mg in data set [4].

Regarding `CCOc1ccc2ccc(=O)oc2c1` [ETHOXYCOUMARIN], the results for the microsomal CLint at 5 µM in data set [3] and in [4] were 46.1 µL/min/mg and 291 µL/min/mg, respectively.

Regarding `CNCCCCCn1c(-c2ncc(-c3ccc4ccccc4c3)n2CCCC(C)(C)C)cnc1I`, the Activity entry is “Non-Toxic” in the data set with HepG2, 101.1% in data set [5] and 103.47% in data set [6]. Further, the inhibition entry in data set [7] and in [8] was “Active” in each case.

For the origin of these results see ChEMBL document CHEMBL5338811, “Computational Design, Synthesis, and Biological Evaluation of Diimidazole Analogues Endowed with Dual PCSK9/HMG-CoAR-Inhibiting Activity” (J Med Chem, 2023).
